The values below come from ChEMBL document CHEMBL4014327 (J Med Chem, 2017).

In brackets after ≈: the same amount, converted by molar mass. Activity calls are given as the source filed them. No cut-off for these calls is given here. Where only a bound is given, the exact number is not on record here.

The target of data set [1] is T1, Interleukin-1 receptor-associated kinase 4 (Homo sapiens, UniProt Q9NWZ3).
T1 sequence (Q9NWZ3 whole entry): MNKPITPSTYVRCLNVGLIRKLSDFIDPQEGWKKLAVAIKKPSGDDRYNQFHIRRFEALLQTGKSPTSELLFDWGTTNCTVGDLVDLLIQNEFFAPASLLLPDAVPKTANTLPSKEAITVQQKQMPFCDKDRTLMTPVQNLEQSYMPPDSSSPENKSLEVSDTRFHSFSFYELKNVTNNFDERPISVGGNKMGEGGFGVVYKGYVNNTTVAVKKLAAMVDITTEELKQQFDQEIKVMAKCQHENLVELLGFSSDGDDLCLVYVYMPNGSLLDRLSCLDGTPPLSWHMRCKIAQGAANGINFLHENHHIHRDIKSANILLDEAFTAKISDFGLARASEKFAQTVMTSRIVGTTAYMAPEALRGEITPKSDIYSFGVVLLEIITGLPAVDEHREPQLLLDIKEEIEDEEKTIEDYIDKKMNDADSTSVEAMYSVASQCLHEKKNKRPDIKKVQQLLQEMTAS
The experiment in a line: Inhibition of N-terminal His6-tagged human full length IRAK4 preincubated for 20 mins followed by biotinylated-AGAGRDKYKTLRQIR substrate addition in presence of ATP measured after 60 mins by DELFIA method.

A short description of data set [2]: Apparent permeability in RRCK cells from apical to basolateral side. In kind it is ADME, cell-based, Canis lupus familiaris, MDCKII-LE. To be noted: dog, MDCK. Summed up:
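RRCK cell monolayer permeability assay; apparent permeability reported in cm/s.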

The nature of data set [3]: Apparent intrinsic clearance in human liver microsomes. In kind it is ADME, microsome. To be noted: read-out: CLH(app). In general terms: Liver microsomes are vesicles of endoplasmic reticulum, rich in cytochrome P450 enzymes.
Data set [4] is described as follows: Lipophilicity, log D of compound. To be noted: octanol/water. It counts as physicochemical.
For data set [5], the target named is T1, Interleukin-1 receptor-associated kinase 4. Nature of the data set: Inhibition of IRAK4 in human PBMC assessed as reduction in R848-stimulated TNF alpha production after 3 hrs.
The next data set has as its target CYP2C8 (Homo sapiens, UniProt P10632). Nature of the data set: Inhibition of CYP2C8 in human liver microsomes at 3 uM. In kind it is ADME.
Data set [6] in a line: Oral bioavailability in rat. In kind it is ADME, organism-based. To be noted: in vivo.
In data set [7] the test system is Rattus norvegicus. Nature of the data set: Antiinflammatory activity in Lewis rat CIA model assessed as reduction in paw swelling at 100 mg/kg, po bid treated on day 11 post immunization for 8 days by plethysmographic method. In kind it is functional, organism-based. The gist of the method: (§1)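 Female Lewis rats (about 7−9 weeks old, n = 10 per group) immunized on day 0 with bovine type II collagen in incomplete Freund's adjuvant and boosted on day 7. Oral dosing twice daily as solution or suspension in vehicle (0.5% methylcellulose, 2% Tween 80 in water), vehicle-only controls. Paw volume measured daily by plethysmograph, body weight recorded daily.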

Data set [8] concerns Rattus norvegicus. The experiment in a line: Antiinflammatory activity in Lewis rat CIA model assessed as reduction in paw swelling at 30 mg/kg, po bid treated on day 11 post immunization for 8 days by plethysmographic method. In kind it is functional, organism-based. Summed up: as §1
Data set [9] in a line: Thermodynamic solubility of compound at pH 6.5. It counts as physicochemical. To be noted: buffer, read-out: Therm_solubility.
The next data set has as its target CYP2D6 (Homo sapiens, UniProt P10635). Nature of the data set: Inhibition of CYP2D6 in human liver microsomes at 3 uM. In kind it is ADME.
A further data set has as its target CYP3A4 (Homo sapiens, UniProt P08684). Nature of the data set: Inhibition of CYP3A4 in human liver microsomes at 3 uM. In kind it is ADME.
The target in another data set is CYP2C9 (Homo sapiens, UniProt P11712). Nature of the data set: Inhibition of CYP2C9 in human liver microsomes at 3 uM. It counts as ADME.
Sequence of CYP2C9 (P11712 whole entry): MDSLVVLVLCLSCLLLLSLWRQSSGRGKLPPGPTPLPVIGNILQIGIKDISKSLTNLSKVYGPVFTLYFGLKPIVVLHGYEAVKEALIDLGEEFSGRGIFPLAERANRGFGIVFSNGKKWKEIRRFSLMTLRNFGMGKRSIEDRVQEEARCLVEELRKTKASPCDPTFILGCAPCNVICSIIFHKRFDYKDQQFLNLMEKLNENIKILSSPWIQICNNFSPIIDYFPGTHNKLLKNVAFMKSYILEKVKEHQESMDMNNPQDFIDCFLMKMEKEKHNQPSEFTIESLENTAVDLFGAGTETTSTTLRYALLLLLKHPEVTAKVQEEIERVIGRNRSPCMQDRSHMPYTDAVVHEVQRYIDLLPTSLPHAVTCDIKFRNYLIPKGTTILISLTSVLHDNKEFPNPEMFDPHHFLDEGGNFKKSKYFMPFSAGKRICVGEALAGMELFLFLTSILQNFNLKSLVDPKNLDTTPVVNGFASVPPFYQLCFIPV
Data set [10] can be described thus: Fraction unbound in human plasma. It counts as ADME, cell-free. Summed up:
(§2)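 Fraction unbound in plasma measured by equilibrium dialysis.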

Data set [11] relates to Rattus norvegicus. The experiment in a line: In vivo receptor occupancy at IRAK4 in spleen of po dosed Lewis rat CIA model measured at 1 hr postdose. In kind it is functional, organism-based.
The subject of data set [12] is Rattus norvegicus. Nature of the data set: Clearance in iv dosed rat. In kind it is ADME, organism-based. To be noted: in vivo.
The next data set deals with CYP1A2 (Homo sapiens, UniProt P05177). The experiment in a line: Inhibition of CYP1A2 in human liver microsomes at 3 uM. In kind it is ADME.
Sequence of CYP1A2 (P05177 whole entry): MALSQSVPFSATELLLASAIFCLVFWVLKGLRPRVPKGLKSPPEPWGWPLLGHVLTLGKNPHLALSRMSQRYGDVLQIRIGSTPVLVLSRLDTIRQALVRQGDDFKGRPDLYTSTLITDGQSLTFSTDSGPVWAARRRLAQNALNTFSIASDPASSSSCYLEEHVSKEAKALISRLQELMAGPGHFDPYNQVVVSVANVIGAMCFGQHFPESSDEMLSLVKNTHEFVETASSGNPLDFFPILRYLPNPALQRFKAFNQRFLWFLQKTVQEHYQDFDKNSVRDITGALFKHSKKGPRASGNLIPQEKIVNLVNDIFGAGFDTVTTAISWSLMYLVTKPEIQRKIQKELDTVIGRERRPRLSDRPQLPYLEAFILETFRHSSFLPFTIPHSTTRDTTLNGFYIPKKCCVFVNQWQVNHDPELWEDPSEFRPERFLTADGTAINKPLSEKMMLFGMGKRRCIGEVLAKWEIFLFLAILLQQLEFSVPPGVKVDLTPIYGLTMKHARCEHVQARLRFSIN
Data set [13] deals with Rattus norvegicus. The experiment in a line: In vivo receptor occupancy at IRAK4 in spleen of Lewis rat CIA model at 100 mg/kg, po measured at 1 hr postdose. In kind it is functional. The gist of the method:
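Lewis female rats (7–9 wk, n = 10/group), immunized with bovine type II collagen/IFA on day 0 and boosted day 7. Oral dosing twice daily in therapeutic mode (started after disease onset), vehicle 0.5% methylcellulose, 2% Tween 80 in water. Spleens sampled 1 h postdose, flash frozen. Kinase occupancy measured by KiNativ profiling with an ATP-competitive probe.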

Data set [14] in a line: Fraction unbound in rat plasma. It counts as ADME, cell-free. Summed up: as §2
For data set [15], the target named is Voltage-gated inwardly rectifying potassium channel KCNH2 (Homo sapiens, UniProt Q12809). Nature of the data set: Inhibition of human ERG.
Sequence of Voltage-gated inwardly rectifying potassium channel KCNH2 (Q12809 whole entry): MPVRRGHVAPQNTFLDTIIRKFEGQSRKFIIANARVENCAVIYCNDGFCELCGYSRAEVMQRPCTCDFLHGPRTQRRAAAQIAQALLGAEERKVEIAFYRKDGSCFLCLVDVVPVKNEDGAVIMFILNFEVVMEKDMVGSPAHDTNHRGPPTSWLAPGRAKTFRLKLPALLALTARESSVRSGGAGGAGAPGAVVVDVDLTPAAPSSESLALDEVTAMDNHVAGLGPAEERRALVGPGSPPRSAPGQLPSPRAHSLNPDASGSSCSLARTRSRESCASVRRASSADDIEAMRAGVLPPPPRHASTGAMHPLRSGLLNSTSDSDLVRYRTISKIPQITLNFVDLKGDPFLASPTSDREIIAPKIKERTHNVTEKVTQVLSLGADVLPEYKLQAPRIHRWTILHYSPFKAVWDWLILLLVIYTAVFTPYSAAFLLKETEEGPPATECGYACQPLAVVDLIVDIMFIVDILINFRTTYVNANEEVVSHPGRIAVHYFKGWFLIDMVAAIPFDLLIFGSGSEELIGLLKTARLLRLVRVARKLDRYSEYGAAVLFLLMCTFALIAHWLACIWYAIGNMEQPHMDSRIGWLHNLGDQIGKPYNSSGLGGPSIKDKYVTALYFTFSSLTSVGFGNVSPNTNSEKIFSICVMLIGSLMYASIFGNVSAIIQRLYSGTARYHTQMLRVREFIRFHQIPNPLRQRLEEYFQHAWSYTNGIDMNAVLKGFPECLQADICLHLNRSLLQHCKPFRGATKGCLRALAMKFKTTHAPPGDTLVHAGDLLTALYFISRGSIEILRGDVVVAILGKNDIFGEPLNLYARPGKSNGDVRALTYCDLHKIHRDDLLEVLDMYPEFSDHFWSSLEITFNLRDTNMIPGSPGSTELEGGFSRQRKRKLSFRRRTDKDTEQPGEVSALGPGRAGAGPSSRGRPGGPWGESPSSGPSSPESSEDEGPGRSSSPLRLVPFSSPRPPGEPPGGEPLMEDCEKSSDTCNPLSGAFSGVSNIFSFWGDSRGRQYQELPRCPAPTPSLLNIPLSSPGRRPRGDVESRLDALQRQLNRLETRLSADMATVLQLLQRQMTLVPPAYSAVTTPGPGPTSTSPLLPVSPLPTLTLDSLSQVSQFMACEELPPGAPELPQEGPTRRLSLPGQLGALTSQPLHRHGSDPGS
The target in data set [16] is T2, Interleukin-1 receptor-associated kinase 4 (Homo sapiens) (UniProt Q9NWZ3).
T2 sequence (whole entry): T1 sequence (Q9NWZ3 whole entry)
The experiment in a line: Inhibition of IRAK4 in human THP1 cell lysate.

Data set [17] in a line: Half life in rat. To be noted: in vivo. It counts as ADME.
Data set [18] deals with T2, Interleukin-1 receptor-associated kinase 4 (Homo sapiens). To be noted: 236 uM.
Data set [19] shares this target. To be noted: 909 uM.

Sequence of CYP3A4 (P08684 whole entry): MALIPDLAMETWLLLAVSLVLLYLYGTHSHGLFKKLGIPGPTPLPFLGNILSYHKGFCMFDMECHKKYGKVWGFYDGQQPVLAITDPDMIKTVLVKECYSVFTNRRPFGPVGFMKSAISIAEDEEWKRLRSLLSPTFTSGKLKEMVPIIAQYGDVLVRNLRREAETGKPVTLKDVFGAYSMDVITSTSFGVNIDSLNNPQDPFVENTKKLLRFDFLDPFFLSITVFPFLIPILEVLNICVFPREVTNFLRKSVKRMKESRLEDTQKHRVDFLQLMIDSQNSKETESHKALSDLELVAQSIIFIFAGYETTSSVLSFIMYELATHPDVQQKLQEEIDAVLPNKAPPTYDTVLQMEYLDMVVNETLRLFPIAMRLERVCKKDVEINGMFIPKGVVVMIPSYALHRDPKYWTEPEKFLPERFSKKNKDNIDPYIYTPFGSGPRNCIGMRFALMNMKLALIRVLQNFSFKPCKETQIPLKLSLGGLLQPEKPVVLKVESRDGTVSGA
Sequence of CYP2D6 (P10635 whole entry): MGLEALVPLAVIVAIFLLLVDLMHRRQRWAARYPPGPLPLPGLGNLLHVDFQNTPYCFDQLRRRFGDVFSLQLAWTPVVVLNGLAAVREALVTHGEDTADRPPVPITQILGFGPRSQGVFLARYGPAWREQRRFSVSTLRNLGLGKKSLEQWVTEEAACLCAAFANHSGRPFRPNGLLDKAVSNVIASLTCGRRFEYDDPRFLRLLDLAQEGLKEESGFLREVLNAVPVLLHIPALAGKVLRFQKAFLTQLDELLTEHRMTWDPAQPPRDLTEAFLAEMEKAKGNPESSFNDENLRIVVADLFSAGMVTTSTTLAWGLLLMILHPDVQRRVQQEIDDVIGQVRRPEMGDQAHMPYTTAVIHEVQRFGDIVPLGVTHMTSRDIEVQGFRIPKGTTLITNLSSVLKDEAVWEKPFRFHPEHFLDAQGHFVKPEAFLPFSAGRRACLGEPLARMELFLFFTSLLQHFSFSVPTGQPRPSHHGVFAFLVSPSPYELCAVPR
Sequence of CYP2C8 (P10632 whole entry): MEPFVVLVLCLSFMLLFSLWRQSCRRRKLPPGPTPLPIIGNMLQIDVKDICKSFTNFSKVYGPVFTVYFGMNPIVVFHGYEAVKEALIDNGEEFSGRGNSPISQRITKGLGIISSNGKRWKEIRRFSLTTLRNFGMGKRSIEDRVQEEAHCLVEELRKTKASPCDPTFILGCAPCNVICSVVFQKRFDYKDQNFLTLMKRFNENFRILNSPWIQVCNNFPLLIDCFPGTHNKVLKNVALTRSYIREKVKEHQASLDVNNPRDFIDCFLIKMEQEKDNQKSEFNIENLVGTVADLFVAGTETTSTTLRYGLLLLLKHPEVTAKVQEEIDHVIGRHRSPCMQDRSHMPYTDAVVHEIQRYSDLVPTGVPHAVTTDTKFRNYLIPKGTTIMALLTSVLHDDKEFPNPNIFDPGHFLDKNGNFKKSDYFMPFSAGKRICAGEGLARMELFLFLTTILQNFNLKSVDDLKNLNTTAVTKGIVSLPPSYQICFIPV

Broadly, the IC50 is the midpoint of a concentration-inhibition curve. On to `CC(C)Oc1cc2c(-c3ccc(C#N)cc3)cccc2cc1C(N)=O`, for which, in [1], the concentration for half-maximal inhibition (IC50) worked out at 71.9 nM.

Usually Papp A→B stands for the apparent permeability from the apical to the basolateral side of a cell layer. In the case of `COc1cc2c(OC[C@H]3NC(=O)[C@@H]4[C@@H](C)[C@@H]43)nccc2cc1C(N)=O`, the apparent permeability from apical to basolateral (Papp A→B) in data set [2] turned out to be 13.5 ×10⁻⁶ cm/s. Also, the microsomal CLint in data set [3] was less than 8 µL/min/mg.

Broadly, the logD is lipophilicity at a set pH, counting ionised and neutral species. A low value points to lower lipophilicity. Regarding `CC(C)Oc1cc2c(O[C@@H]3CCCNC3)nccc2cc1C(N)=O`, the logD in data set [4] was 0.7. The Papp A→B in [2] stood at 11.4 ×10⁻⁶ cm/s. Also, the half-inhibitory concentration (IC50) in data set [1] stood at 121 nM; in data set [5] it was 1550 nM. Also, the microsomal CLint in data set [3] turned out to be 11 µL/min/mg.

Turning to `COc1cc2c(OC[C@H]3NC(=O)[C@@H](F)[C@H]3C)nccc2cc1C(N)=O`, in data set [2], the Papp A→B was determined as 9.9 ×10⁻⁶ cm/s. Also, the microsomal CLint in [3] is less than 9 µL/min/mg.

What is called inhibition is the percentage by which the read-out fell short of the control. As a reminder, the bioavailability is dose-corrected exposure relative to a reference, in per cent. The low end stands for poor availability, the high end for good availability. In general, fraction unbound refers to the share of the substance not bound to proteins or other matrix. Higher therefore signals much free substance. One may read the clearance as a measure of how efficiently the substance is removed, as volume per time. One may read the half-life as how long it takes for the measured level to halve. High values mean slow decline, low ones rapid decline. Regarding `CC(C)Oc1cc2c(OC[C@@H]3CCC(=O)N3)nccc2cc1C(N)=O`, the inhibition at 3 µM was less than 10% against CYP2C8; less than 10% against CYP2D6; less than 10% on CYP3A4; 13.6% on CYP2C9; less than 10% on CYP1A2. The bioavailability in [6] is 57%. Also, in data set [2], the Papp A→B was 10.7 ×10⁻⁶ cm/s. For the same molecule, the outcome in the data set with Rattus norvegicus [7] and in the data set with Rattus norvegicus [8] was Active. Moreover, the solubility thermodynamic in data set [9] was determined as 78 µM (≈ 26.8 µg/mL). In addition, in [3], the microsomal CLint was 10 µL/min/mg. For the same molecule, the fraction unbound in data set [10] came to 0.29; in data set [14], 0.21. The Occ entry in the data set on Rattus norvegicus [11] is “Dose-dependent effect”; in the data set with Rattus norvegicus [13], 80%. This molecule also came in with a clearance in the data set with Rattus norvegicus [12] of 23 mL/min/kg. The molecule further had an IC50 in data set [15] of more than 30 µM. The inhibition entry in data set [16] was “Active”. The molecule also gave a half-life in data set [17] of 72 min.

In the case of `CC(C)Oc1cc2ccccc2cc1C(N)=O`, the concentration for half-maximal inhibition (IC50) in data set [1] is 2090 nM.

On to `COc1cc2c(OC[C@H]3NC(=O)[C@@H](C)[C@H]3C)nccc2cc1C(N)=O`, for which the Papp A→B in data set [2] stood at 15.8 ×10⁻⁶ cm/s. Further, in data set [3], the microsomal CLint is 9 µL/min/mg.

Regarding `CC(C)Oc1cc2c(OC[C@H]3CCC(=O)N3)nccc2cc1C(N)=O`, in data set [2], the Papp A→B was 10.5 ×10⁻⁶ cm/s.

Take `CC[C@@H]1CC(=O)N[C@@H]1COc1nccc2cc(C(N)=O)c(OC)cc12`: the Papp A→B in data set [2] worked out at 17.9 ×10⁻⁶ cm/s. In addition, the microsomal CLint in data set [3] is 14 µL/min/mg.

For `COc1cc2c(OC[C@H]3NC(=O)[C@H](C)[C@H]3C)nccc2cc1C(N)=O`, the Papp A→B in [2] came out at 13.9 ×10⁻⁶ cm/s. Also, the microsomal CLint in data set [3] turned out to be 32 µL/min/mg.

On to `COc1cc2c(OC[C@H]3NC(=O)[C@@H]4C[C@H]34)nccc2cc1C(N)=O`, for which the Papp A→B in data set [2] is 11.7 ×10⁻⁶ cm/s. Moreover, the microsomal CLint in data set [3] is less than 8 µL/min/mg.

As to `CC[C@H]1[C@@H](COc2nccc3cc(C(N)=O)c(OC)cc23)NC(=O)[C@@H]1F`, in data set [2], the Papp A→B is 14.2 ×10⁻⁶ cm/s. For the same molecule, the microsomal CLint in data set [3] turned out to be 15 µL/min/mg.

In turn, `COc1cc2c(OC[C@@H]3CCC(=O)N3)cccc2cc1C(N)=O` gave a logD in data set [4] of 1.5. For the same molecule, in data set [2], the Papp A→B amounted to 14.2 ×10⁻⁶ cm/s. The microsomal CLint in data set [3] turned out to be 13 µL/min/mg.

For `CC(C)Oc1cc2c(O[C@@H]3CCCNC3)ccnc2cc1C(N)=O`, the logD in data set [4] was 0.4. Further, the Papp A→B in data set [2] is 2.8 ×10⁻⁶ cm/s. Besides, in data set [1], the IC50 was determined as 146 nM.

Consider `COc1cc2c(OC[C@@H]3CCC(=O)N3)ccnc2cc1C(N)=O`, for which the Papp A→B in [2] is 5.8 ×10⁻⁶ cm/s. The microsomal CLint in data set [3] was less than 8 µL/min/mg.

In the case of `COc1cc2c(OC[C@H]3NC(=O)[C@H](F)[C@H]3C)nccc2cc1C(N)=O`, the apical-to-basolateral permeability (Papp A→B) in [2] was determined as 10.4 ×10⁻⁶ cm/s. Further, the microsomal CLint in [3] amounted to 12 µL/min/mg.

As to `COc1cc2c(OC[C@H]3NC(=O)C[C@H]3C)nccc2cc1C(N)=O`, in data set [2], the apparent permeability from apical to basolateral (Papp A→B) was 10.5 ×10⁻⁶ cm/s. Also, the microsomal CLint in data set [3] is less than 9 µL/min/mg.

With `CCC[C@@H]1CC(=O)N[C@@H]1COc1nccc2cc(C(N)=O)c(OC)cc12`, the Papp A→B in data set [2] was 18.9 ×10⁻⁶ cm/s. Also, in data set [3], the microsomal CLint was 44 µL/min/mg. In addition, the IC50 in [5] turned out to be 28.4 nM.

Consider `COc1cc2c(OC[C@H]3NC(=O)[C@@]4(F)[C@@H]3[C@@H]4C)nccc2cc1C(N)=O`, for which the Papp A→B in data set [2] was found to be 16.3 ×10⁻⁶ cm/s. The microsomal CLint in [3] is less than 8 µL/min/mg.

`CCOc1cc2c(OC[C@@H]3CCC(=O)N3)nccc2cc1C(N)=O`: in data set [2], the Papp A→B was 10.6 ×10⁻⁶ cm/s. For the same molecule, the microsomal CLint in data set [3] turned out to be 9 µL/min/mg.

For the molecule `COC[C@@H]1CC(=O)N[C@@H]1COc1nccc2cc(C(N)=O)c(OC)cc12`, the Papp A→B in [2] is 12.5 ×10⁻⁶ cm/s. Also, in data set [3], the microsomal CLint is less than 8 µL/min/mg. In data set [5], the concentration for half-maximal inhibition (IC50) worked out at 373 nM.

Molecule `COc1cc2c(OC[C@@H]3CCC(=O)N3)nccc2cc1C(N)=O` registered a logD in [4] of 0.9. This molecule also came in with a bioavailability in data set [6] of 44%. The apparent permeability from apical to basolateral (Papp A→B) in data set [2] amounted to 9.9 ×10⁻⁶ cm/s. Further, in data set [3], the microsomal CLint came out at 9 µL/min/mg. This molecule also gave a clearance in the data set with Rattus norvegicus [12] of 35 mL/min/kg. In addition, the half-life in [17] is 60 min.

Turning to `CC(C)Oc1ccccc1C(N)=O`, the values for the inhibition in data set [18] and in data set [19] were more than 10% and more than 50%, respectively. Besides, the concentration for half-maximal inhibition (IC50) in data set [1] was determined as 55000 nM.
